23 compounds from ChEMBL document CHEMBL4699504, “7-Hydroxycoumarins Are Affinity-Based Fluorescent Probes for Competitive Binding Studies of Macrophage Migration Inhibitory Factor” (J Med Chem, 2020) can be followed below.

≈ marks a conversion by molar mass, not a printed value. Calls of active or inactive are those of the source. The calls are words filed in the database; no cut-off is given here.

For data set [1], the target named is T1, Macrophage migration inhibitory factor (Homo sapiens, UniProt P14174).
T1 sequence (P14174 whole entry): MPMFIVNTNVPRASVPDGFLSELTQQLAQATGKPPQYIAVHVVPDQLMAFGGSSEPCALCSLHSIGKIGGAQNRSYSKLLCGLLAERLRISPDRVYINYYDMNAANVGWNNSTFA
As to the kind of experiment: Inhibition of C-terminal His-tagged recombinant human MIF expressed in Escherichia coli BL21 (DE3) using 4-HPP as substrate preincubated for 10 mins followed by substrate addition by UV absorption spectrum analysis.

A short description of data set [2]: Emission property of the compound in pH 7.4 PBS buffer assessed as maximum emission wavelength at 200 nm by fluorescence spectra analysis. Conditions: pH 7.4, 200 nM.
For data set [3], the target named is T1, Macrophage migration inhibitory factor. Briefly: Binding affinity to C-terminal His-tagged recombinant human MIF expressed in Escherichia coli BL21 (DE3) at 100 nM by fluorescence assay. Put shortly: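 Fluorescent indicator displacement in PBS pH 7.4. Compound preincubated with MIF 10 min at RT, then 7-hydroxycoumarin indicator added for another 10 min at RT. Final MIF 100 nM, indicator 50 nM, DMSO 2.5%. Fluorescence read at Ex/Em 355/455 nm. EC50 for fluorescence recovery from nonlinear fit, converted to Kd with a displacement equation using indicator KS. Three independent experiments.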

Data set [4] addresses T2, Macrophage migration inhibitory factor (Homo sapiens) (UniProt P14174).
T2 sequence (whole entry): T1 sequence (P14174 whole entry)
Briefly: Binding affinity to C-terminal His-tagged recombinant human MIF expressed in Escherichia coli BL21 (DE3) assessed as fluorescence quenching at 200 nM by fluorescence assay. A digest of the protocol: (§1)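 Equal volumes of fluorophore (diluted from 10 mM DMSO stock to 200 nM in PBS pH 7.4) and MIF dilution series (16–8000 nM) mixed, 10 min at room temperature; fluorescence read at Ex/Em 340/460 nm or 355/455 nm; KS from hyperbolic fit of specific binding curve; n = 3.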

Data set [5] deals with T2, Macrophage migration inhibitory factor (Homo sapiens). Briefly: Binding affinity to C-terminal His-tagged recombinant human MIF expressed in Escherichia coli BL21 (DE3) at 100 nM in presence of 3-(3,4-Dimethoxyphenyl)-7-hydroxy-3,4-dihydro-2Hbenzo[e][1,3]oxazin-2-one by fluorescence assay.
Data set [6] is described as follows: Absorption property of the compound in pH 7.4 PBS buffer assessed as maximum absorption wavelength at 100 uM by UV-vis spectra analysis. In kind it is physicochemical. Conditions: pH 7.4, 100 µM. A digest of the protocol:
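UV absorption spectra recorded at 100 μM compound in PBS pH 7.4 containing 5% (v/v) DMSO on a plate reader; wavelength of maximum absorbance taken.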

Data set [7] has as its target T1, Macrophage migration inhibitory factor. As to the kind of experiment: Displacement of 4'-(7-Hydroxy-2-oxo-2H-chromen-3-yl)-[1,1'-biphenyl]-4-carboxylic acid from C-terminal His-tagged recombinant human MIF expressed in Escherichia coli BL21 (DE3) preincubated for 10 mins followed by probe addition and measured after 10 mins by fluorescence assay.
In data set [8] the target is T2, Macrophage migration inhibitory factor (Homo sapiens). As to the kind of experiment: Inhibition of C-terminal His-tagged recombinant human MIF expressed in Escherichia coli BL21 (DE3) at 25 uM using 4-HPP as substrate preincubated for 10 mins followed by substrate addition by UV absorption spectrum analysis relative to control.
The subject of data set [9] is A549. Briefly: Inhibition of colony formation in human A549 cells at 2.5 to 10 uM incubated for 10 days by crystal violet staining based assay. Conditions: dose microM 2.5-10, time 10.0 day. It counts as functional, cell-based. Put shortly:
(§2)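 A549 seeded at 100 cells/well in RPMI with 10% FBS, overnight, then treated 10 days (0.2% DMSO final); fixed 4% paraformaldehyde, stained 0.5% crystal violet; colonies (>50 cells) counted vs 0.2% DMSO control; three independent experiments.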

Data set [10] has as its system A549. As to the kind of experiment: Toxicity in human A549 cells assessed as reduction in cell viability up to 20 uM measured after 24 hrs by MTS assay. It counts as cell-based. Conditions: a549, 24 h. A digest of the protocol: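 A549 cells treated 24 h; viability read by MTS assay.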
In data set [11] the target is T2, Macrophage migration inhibitory factor (Homo sapiens). Briefly: Inhibition of MIF (unknown origin) cultured in human A549 cells assessed as reduction in MIF-induced ERk phosphorylation at 10 uM preincubated with MIF for 10 mins followed by cell addition and measured after 10 mins by Western blot analysis. Conditions: time 20.0 min. It counts as cell-based. A digest of the protocol: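 A549 (2 × 10^5/well) cultured overnight; 150 ng/mL endotoxin-free MIF preincubated 10 min with compound, then applied to cells 10 min at 37 °C (0.2% DMSO); lysates (30 μg protein) blotted; pERK/GAPDH ratio; four independent experiments.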

For a further data set, the target named is Albumin (Bos taurus, UniProt P02769). As to the kind of experiment: Binding affinity to bovine serum albumin assessed as fluorescence quenching at 50 nM by fluorescence assay. In kind it is ADME. The note with it: cattle, isolated protein, 0.05 µM. A digest of the protocol:
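Control for non-specific quenching: 50 nM fluorophore titrated with BSA (up to 800 nM) in PBS pH 7.4, fluorescence intensity compared against MIF titration.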

A short description of data set [12]: Solubility of compound in pH 7.4 phosphate buffer. It counts as physicochemical. Put shortly:
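Solubility measured in PBS pH 7.4.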

Data set [13] can be described thus: Half life of compound in pH 7.4 PBS buffer at 100 nM in presence of MIF. The note with it: pH 7.4, 0.1 µM. In kind it is physicochemical. A digest of the protocol: (§3)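 Fluorescence lifetime of 100 nM fluorophore in 1 mL PBS pH 7.4, measured alone or with 500 nM MIF.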
The target in data set [14] is T1, Macrophage migration inhibitory factor. As to the kind of experiment: Binding affinity to C-terminal His-tagged recombinant human MIF expressed in Escherichia coli BL21 (DE3) at 200 nM by fluorescence assay. A digest of the protocol: as §1
For data set [15], the target named is T2, Macrophage migration inhibitory factor (Homo sapiens). Briefly: Binding affinity to C-terminal His-tagged recombinant human MIF expressed in Escherichia coli BL21 (DE3) assessed as fluorescence quenching at 50 nM in presence of CuSO4 by fluorescence assay. A digest of the protocol: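 Indicator displacement setup (100 nM MIF, 50 nM fluorophore, PBS pH 7.4) run with Cu2+ ions up to 200 μM; fluorescence read at Ex/Em 355/455 nm.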

The nature of data set [16]: Half life of compound in pH 7.4 PBS buffer at 100 nM. It counts as physicochemical. The note with it: pH 7.4, 0.1 µM. Put shortly:
as §3

Data set [17] concerns the target T2, Macrophage migration inhibitory factor (Homo sapiens). Briefly: Competitive inhibition of C-terminal His-tagged recombinant human MIF expressed in Escherichia coli BL21 (DE3) up to 50 nM using varying levels of 4-HPP as substrate preincubated for 10 mins followed by substrate addition by Lineweaver-burk plot analysis. Conditions: dose nM <=50, time 10.0 min.

The target is the same in data set [18]. As to the kind of experiment: Binding affinity to C-terminal His-tagged recombinant human MIF expressed in Escherichia coli BL21 (DE3) assessed as fluorescence quenching at 50 nM by fluorescence assay. A digest of the protocol:
as §1

Data set [19] concerns the target T1, Macrophage migration inhibitory factor. As to the kind of experiment: (§4) Binding affinity to C-terminal His-tagged recombinant human MIF expressed in Escherichia coli BL21 (DE3) assessed as inhibition of MIF interaction with MBP-fused human CD74 preincubated for 10 mins with CD74 followed by MIF addition and measured after 30 mins by ELISA. Put shortly:
(§5)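 MIF (250 nM, 100 μL) coated overnight at 4 °C, blocked 1 h with 2% BSA; inhibitor (1–100 μM) premixed 10 min with 500 nM MBP–sCD74, added 30 min at room temperature; bound sCD74 detected with rabbit anti-CD74 then HRP anti-rabbit, 30 min each; DMSO = 100%, no sCD74 = 0%; mean ± SD, n = 3.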

The target of data set [20] is T2, Macrophage migration inhibitory factor (Homo sapiens). The data set is described as §4. The note with it: time 40.0 min. Put shortly:
as §5

Data set [21] shares this target. Briefly: Binding affinity to C-terminal His-tagged recombinant human MIF expressed in Escherichia coli BL21 (DE3) assessed as inhibition of MIF interaction with MBP-fused human CD74 up to 50 uM preincubated for 10 mins with CD74 followed by MIF addition and measured after 30 mins by ELISA. The note with it: dose microM <=50, time 40.0 min. A digest of the protocol:
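MIF (250 nM) coated on plates overnight at 4 °C, then blocked with 2% BSA for 1 h at RT. Inhibitor in DMSO premixed 10 min at RT with MBP–sCD74 (final 500 nM sCD74; inhibitor 1–100 μM), then added to wells for 30 min at RT. Bound sCD74 detected with rabbit anti-CD74 pAb and goat anti-rabbit HRP. No-inhibitor signal set to 100%, no-sCD74 signal to 0%. n = 3.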

The subject of data set [22] is A549. As to the kind of experiment: Inhibition of colony formation in human A549 cells at 100 uM incubated for 10 days by crystal violet staining based assay. The note with it: time 10.0 day. In kind it is functional, cell-based. A digest of the protocol:
as §2

On to `O=c1oc2cc(O)ccc2cc1-c1ccc2ccccc2c1`, for which, in [1], the IC50 is 2.19 µM and the inhibition constant (Ki) was 1.46 µM.
The matching figures for `COc1cccc(-c2cc3ccc(O)cc3oc2=O)c1`: 1.85 µM and 1.23 µM.
As to `O=c1oc2cc(O)ccc2cc1-c1ccccc1Cl`, in data set [1], the IC50 is 19.1 µM and the inhibition constant Ki was 12.7 µM.
On the same counts, the results for `Cc1ccc(-c2cc3ccc(O)cc3oc2=O)cc1` are 0.69 µM and 0.46 µM.
On the same counts, the results for `O=c1oc2cc(O)ccc2cc1-c1ccc(Br)cc1` are 0.47 µM and 0.31 µM.
With `COc1ccc(-c2cc3ccc(O)cc3oc2=O)cc1`, the IC50 in [1] turned out to be 0.56 µM. The Activity in data set [2] is 460 nm; in data set [6], 340 nm. In [3], the Kd came to 0.39 µM. In addition, the outcome in data set [4] was Active. The outcome in data set [5] was inactive.
Turning to `COc1ccccc1-c1cc2ccc(O)cc2oc1=O`, in data set [1], the concentration for half-maximal inhibition (IC50) turned out to be 2.78 µM and the Ki is 1.85 µM.
Consider `COc1ccc(C(=O)N/N=C/c2ccc(O)c(F)c2)cc1`, for which, in data set [1], the Ki worked out at 8 µM. For the same compound, the dissociation constant Kd in data set [7] was determined as 5.6 µM.
For `O=C(Nc1ccccc1)c1cc2ccc(O)cc2oc1=O`, the inhibition in data set [8] is 11%.
For `O=c1oc2cc(O)ccc2cc1-c1ccccc1`, in data set [1], the IC50 was 1.76 µM and the Ki came out at 1.17 µM.
The matching figures for `O=c1oc2cc(O)ccc2cc1-c1ccc(Cl)cc1`: 0.92 µM and 0.61 µM.
The matching figures for `O=c1oc2cc(O)ccc2cc1-c1cccc(Cl)c1`: 1.93 µM and 1.29 µM.
With `O=C(NCc1ccccc1)c1cc2ccc(O)cc2oc1=O`, the inhibition in data set [8] was found to be 12%.
For the compound `Oc1ccc(-n2cc(-c3ccccn3)nn2)cc1`, in data set [7], the Kd worked out at 4 µM.
On the same count and under the same terms, with `O=C(NCc1cn(-c2ccc(O)c(F)c2)nn1)c1cc2ccccc2[nH]1` the figure was 4.4 µM.
Turning to `O=c1oc2cc(O)ccc2cc1-c1ccc(I)cc1`, in data set [1], the IC50 turned out to be 0.72 µM and the Ki was determined as 0.48 µM.
The matching figures for `O=c1oc2cc(O)ccc2cc1-c1ccc(F)cc1`: 2.54 µM and 1.69 µM.
`O=C(O)c1ccc(-c2ccc(-c3cc4ccc(O)cc4oc3=O)cc2)cc1`: the inhibition result (in the data set on A549 [9]; in [11]; in data set [17]) was “Active” in each case. In addition, the Activity entry with A549 [10] is recorded as “Non-Toxic”; at Albumin, “Not Active”. Further, in data set [12] (buffer), the solubility was found to be 18.8 µg/mL (≈ 52.5 µM). Besides, the t1/2 in data set [13] is 4 nanoseconds; in data set [16], 4.2 nanoseconds. In data set [14], the Kd is 0.016 µM. Moreover, in data set [15], the outcome was Active. In data set [18], the Ks turned out to be 16 nM. In addition, the 50% inhibitory concentration (IC50) in data set [19] was determined as 36 µM. The inhibition result in data set [20] was “Dose-dependent effect”.
Regarding `Oc1ccc(-n2cc(-c3cc4ccccc4cn3)nn2)cc1`, the Ki in [1] is 0.44 µM. Besides, in data set [7], the Kd was determined as 0.47 µM. The same compound yielded a solubility in data set [12] (phosphate buffer) of 2.2 µg/mL (≈ 7.63 µM).
For `COc1ccc(N2Cc3ccc(O)cc3OC2=O)cc1OC`, in data set [1], the Ki is 0.1 µM. Besides, the values for the Kd in data set [7] and in data set [3] were 0.11 µM and 0.156 µM, respectively. Further, in data set [21], the inhibition entry is “inactive”.
For the compound `COC(=O)CC1CC(c2ccc(O)cc2)=NO1` (stereo not given), the inhibition result in the data set with A549 [22] is “Active”. In [21], the inhibition result is “inactive”.
As for `CCOC(=O)c1cc2ccc(O)cc2oc1=O`, in data set [1], the IC50 is 18.6 µM and the Ki was determined as 12.4 µM.
`O=C(NCc1cn(-c2ccc(O)c(F)c2)nn1)c1cc2cc(Cl)ccc2[nH]1`: the Kd in [7] amounted to 1.4 µM. Besides, the solubility in [12] (phosphate buffer) is 10.8 µg/mL (≈ 28 µM).
